For assay [1], the target named is Estrogen receptor beta (Homo sapiens) (UniProt Q92731). As to the kind of experiment: Activation of human estrogen receptor beta expressed in HEK293 cells at 10 uM beta-galactosidase reporter gene assay relative to 3,17-beta-estradiol. It is filed as cell-based. The method, boiled down: (§1)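 HEK293 cells seeded a day ahead in phenol-free DMEM with 5% delipidated FBS. Calcium phosphate transfection for 4 h with 5 ng ERα or ERβ expression vector, 75 ng pERE2TATA-LUC reporter and 20 ng pCMVβ control. Test compound at 10 µM (vehicle 0.1% v/v) for 24 h. Luciferase normalized to β-galactosidase. Activity = 100% × (test − vehicle)/(10 nM E2 − vehicle). Mean of ≥3 independent transfections.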

For assay [2], the target named is T1, Estrogen receptor (Homo sapiens) (UniProt P03372).
T1 sequence (whole entry): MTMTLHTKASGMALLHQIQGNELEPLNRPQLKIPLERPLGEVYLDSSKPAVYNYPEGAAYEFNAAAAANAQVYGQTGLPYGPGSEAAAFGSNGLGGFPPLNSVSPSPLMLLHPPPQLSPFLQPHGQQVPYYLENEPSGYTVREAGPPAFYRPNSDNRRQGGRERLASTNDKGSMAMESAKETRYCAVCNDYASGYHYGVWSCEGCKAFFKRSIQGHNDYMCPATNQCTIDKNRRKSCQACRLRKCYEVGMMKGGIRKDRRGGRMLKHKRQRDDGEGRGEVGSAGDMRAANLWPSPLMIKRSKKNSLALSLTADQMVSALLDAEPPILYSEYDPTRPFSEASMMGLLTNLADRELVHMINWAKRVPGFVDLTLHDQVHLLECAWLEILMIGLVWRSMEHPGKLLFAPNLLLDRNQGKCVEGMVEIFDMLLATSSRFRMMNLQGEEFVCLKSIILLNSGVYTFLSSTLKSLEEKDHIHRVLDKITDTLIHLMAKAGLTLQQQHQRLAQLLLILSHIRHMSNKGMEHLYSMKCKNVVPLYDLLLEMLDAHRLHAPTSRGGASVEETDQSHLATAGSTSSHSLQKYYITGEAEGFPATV
As to the kind of experiment: Activation of human estrogen receptor alpha expressed in HEK293 cells at 10 uM by beta-galactosidase reporter gene assay relative to 3,17 beta-estradiol. It is filed as cell-based. The method, boiled down:
as §1

Values joined by “and” are separate entries in the source; they are usually repeats but may differ in a detail not shown here. Identical values can stand only once.

Chain of Estrogen receptor beta (Homo sapiens) (Q92731 whole entry): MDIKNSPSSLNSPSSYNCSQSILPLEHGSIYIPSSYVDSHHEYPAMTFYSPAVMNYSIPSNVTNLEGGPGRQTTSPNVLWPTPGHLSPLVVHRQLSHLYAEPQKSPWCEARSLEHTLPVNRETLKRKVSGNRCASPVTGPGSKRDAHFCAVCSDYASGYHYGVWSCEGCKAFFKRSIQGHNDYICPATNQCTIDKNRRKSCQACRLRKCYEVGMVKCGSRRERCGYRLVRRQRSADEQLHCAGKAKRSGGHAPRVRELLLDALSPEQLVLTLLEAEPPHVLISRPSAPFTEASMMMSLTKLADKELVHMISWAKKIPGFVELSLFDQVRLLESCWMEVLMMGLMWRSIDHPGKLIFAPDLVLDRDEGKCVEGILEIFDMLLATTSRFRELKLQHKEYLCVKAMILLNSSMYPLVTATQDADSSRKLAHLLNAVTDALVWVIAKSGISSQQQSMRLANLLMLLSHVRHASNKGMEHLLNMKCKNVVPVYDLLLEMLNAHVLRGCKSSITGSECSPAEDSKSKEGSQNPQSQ

For the compound `Oc1ccc(CCC2=NOC(Cc3ccccc3)C2)cc1` (single isomer, unassigned), the Activity in assay [1] amounted to 41.5%; in assay [2], 24.3%. The corresponding values for `c1ccc(CCC2=NOC(CCc3ccccc3)C2)cc1` (single isomer, unassigned; 18a) are 0.2% and 3.4%. In the same order, the values of `Oc1cccc(CCC2=NOC(Cc3ccccc3)C2)c1` (stereo not drawn) are -2.5% and 15.7%.

Take `CS(C)=C(C(=O)Cc1ccccc1)C(=O)Cc1ccccc1`: the values for the Activity in assay [1] and in assay [2] were -0.4% and 0.5%, respectively.

Turning to `c1ccc(CCC2=NOC(Cc3ccc4ccccc4c3)C2)cc1` (single isomer, unassigned; 53a), the results for the Activity in assay [1] and in assay [2] were 8.2% and 22.3%, respectively. The corresponding values for `COC(CC(=O)Cc1ccccc1)Cc1ccccc1` (stereo not drawn) are 0.3% and 1.4%.

`c1ccc(CCC2=NOC(c3ccccc3)C2)cc1` (single isomer, unassigned; 12b): the Activity in assay [1] is 8.1%; in assay [2], 11.2%. The corresponding values for `Fc1ccc(CC2CC(CCc3ccccc3)=NO2)cc1` (stereo not drawn) are 11.2% and 99.2%. With `COC(CC(=O)c1ccccc1)Cc1ccccc1` (stereo not drawn), the Activity is 18.4% in assay [1] and 0.3% in assay [2]. In the same order, the values of `CS(C)=C(C(=O)CCCc1ccccc1)C(=O)CCc1ccccc1` are -4.6% and 0.6%. The corresponding values for `O=C(CCc1ccccc1)CC(O)c1ccccc1` (single isomer, unassigned; 23a) are 20.5% and 78.8%. In the case of `O=C(CCc1ccccc1)CC(O)Cc1cccc2ccccc12` (stereo not drawn), the Activity in assay [1] was determined as 1.7%; in assay [2], 12.1%.

For the compound `COC(CCc1ccccc1)CC(=O)c1ccccc1` (stereo not drawn), the Activity in assay [1] was 25.8%; in assay [2], 38.1%.

Turning to `COC(CC(=O)Cc1ccccc1)c1ccccc1` (stereo not drawn), the Activity was -1.2% in assay [1] and 4.9% in assay [2]. In the same order, the values of `O=C(CCc1ccccc1)CC(O)Cc1ccc2ccccc2c1` (single isomer, unassigned; 57b) are 20.1% and 20.1%. In the same order, the values of `O=C(CC(O)Cc1ccccc1)c1ccccc1` (stereo not drawn) are 16.9% and 5.3%. The corresponding values for `COC(CC(=O)Cc1ccc(F)cc1)Cc1cccc2ccccc12` (single isomer, unassigned; 62b) are -0.5% and 4.5%.

For `Oc1ccc(CCC2=NOC(Cc3ccccc3)C2)cc1` (stereo not drawn), the Activity came out at 143% in assay [1] and 171% in assay [2].

For the compound `COc1ccccc1CC(=O)CC(Cc1cccc2ccccc12)OC` (single isomer, unassigned; 63a), the Activity in assay [1] and in assay [2] was 0% in each case.

For `Oc1ccccc1CCC1=NOC(Cc2ccccc2)C1` (stereo not drawn), the Activity came out at 18.4% in assay [1] and 111% in assay [2]. Regarding `O=C(CC(O)CCc1ccccc1)c1ccccc1` (stereo not drawn), the figures for the Activity in assay [1] and in assay [2] were 15.4% and 13%, respectively. As to `Oc1ccc(CCC2=NOC(Cc3ccc(O)cc3)C2)cc1` (stereo not drawn), the Activity in assay [1] was 4.1% and 12%; in assay [2], 81.4% and 76.2%.

On to `CS(C)=C(C(=O)CCCc1ccccc1)C(=O)Cc1ccccc1`, for which the Activity in assay [1] was -1.7%; in assay [2], 3.7%. The corresponding values for `COC(CC(=O)CCc1ccccc1)Cc1cccc2ccccc12` (stereo not drawn) are 2% and 35.5%. In the same order, the values of `COc1ccc(CC2CC(CCc3ccccc3)=NO2)cc1` (single isomer, unassigned; 50b) are 13.2% and 16.1%. The corresponding values for `COC(CCc1ccccc1)CC(=O)CCc1ccccc1` (stereo not drawn) are 19.5% and 14.5%.

Regarding `c1ccc(CC2=NOC(Cc3ccccc3)C2)cc1` (single isomer, unassigned; 14a), the Activity in assay [1] was -0.2%; in assay [2], -1.3%. For the compound `c1ccc(CCCC2=NOC(Cc3ccccc3)C2)cc1` (single isomer, unassigned), the Activity in assay [1] was 5.1%; in assay [2], 28.1%.

In the case of `O=C(Cc1ccccc1)CC(O)CCc1ccccc1` (stereo not drawn), the results for the Activity in assay [1] and in assay [2] were 0.2% and 4.3%, respectively.

In the case of `O=C(CCc1ccccc1)CC(O)Cc1ccc2ccccc2c1` (single isomer, unassigned; 57a), the Activity turned out to be 6.4% in assay [1] and 12.4% in assay [2]. In the same order, the values of `COc1ccc(CC(CC(=O)CCc2ccccc2)OC)cc1` (stereo not drawn) are 4% and 28.5%. In the same order, the values of `O=C(CCCc1ccccc1)CC(O)c1ccccc1` (single isomer, unassigned; 24b) are 28.2% and 59.3%. In the same order, the values of `Oc1ccc(CC2CC(CCc3ccccc3O)=NO2)cc1` (single isomer, unassigned; 75a) are 2.5% and 20.4%.

In the case of `Oc1ccc(CC2CC(CCc3ccccc3O)=NO2)cc1` (single isomer, unassigned; 75b), the values for the Activity in assay [1] and in assay [2] were 0.6% and 6.2%, respectively.

As to `c1ccc(CC2=NOC(Cc3ccccc3)C2)cc1` (single isomer, unassigned; 14b), the results for the Activity in assay [1] and in assay [2] were 0.3% and 0%, respectively. Regarding `O=C(CCCc1ccccc1)CC(=O)Cc1ccccc1`, the figures for the Activity in assay [1] and in assay [2] were 4.2% and 27.7%, respectively. The corresponding values for `Oc1cccc(CCC2=NOC(Cc3ccccc3)C2)c1` (single isomer, unassigned) are 6.7% and 19.2%.

On to `Oc1ccc(CC2CC(CCc3ccccc3)=NO2)cc1` (single isomer, unassigned; 69b), for which the Activity was determined as 42.4% in assay [1] and 105% in assay [2]. The corresponding values for `COC(CCc1ccccc1)CC(=O)CCCc1ccccc1` (stereo not drawn) are -14.6% and 3.1%. Consider `Oc1ccccc1CCC1=NOC(Cc2ccccc2)C1` (single isomer, unassigned), for which the results for the Activity in assay [1] and in assay [2] were 30.5% and 39.7%, respectively.

In the case of `O=C(CCc1ccccc1)CC(O)Cc1ccc(F)cc1` (stereo not drawn), the Activity in assay [1] was 5.7%; in assay [2] it was 30.1%. `c1ccc(CCC2=NOC(c3ccccc3)C2)cc1` (single isomer, unassigned; 12a): the Activity in assay [1] came out at 9.8%; in assay [2], 16.4%. The corresponding values for `COC(CC(=O)Cc1cccc2ccccc12)Cc1cccc2ccccc12` (single isomer, unassigned; 64a) are -0.5% and 5.6%. In the same order, the values of `c1ccc(CCC2=NOC(Cc3cccc4ccccc34)C2)cc1` (single isomer, unassigned; 52b) are 6.5% and 17.2%.

With `COc1ccc(CC(O)CC(=O)CCc2ccccc2)cc1` (single isomer, unassigned; 54a), the Activity was -0.8% in assay [1] and 1.6% in assay [2]. The corresponding values for `c1ccc(CCC2=NOC(Cc3ccccc3)C2)cc1` (stereo not drawn) are 1.3% and 38.2%. In the same order, the values of `O=C(Cc1ccccc1)CC(O)c1ccccc1` (stereo not drawn) are 1.6% and 0.8%. The corresponding values for `O=C(CC(=O)Cc1ccccc1)Cc1ccccc1` are 0.1% and 4.3%. Take `CS(C)=C(C(=O)CCCc1ccccc1)C(=O)c1ccccc1`: the Activity in assay [1] was 0%; in assay [2] it was -6%. In the same order, the values of `O=C(CCCc1ccccc1)CC(=O)CCc1ccccc1` are -1.5% and 6.1%. The corresponding values for `COc1ccccc1CC(CC(=O)Cc1ccc2ccccc2c1)OC` (single isomer, unassigned) are 0.3% and 0.3%. The corresponding values for `O=C(CCc1ccccc1)CC(O)c1ccccc1` (single isomer, unassigned; 23b) are 2.8% and 25.3%. With `COc1ccc(CC2CC(CCc3ccccc3)=NO2)cc1` (single isomer, unassigned; 50a), the Activity was found to be 10.6% in assay [1] and 0.8% in assay [2]. The corresponding values for `O=C(CCc1ccccc1)CC(O)Cc1ccccc1` (stereo not drawn) are 0.4% and 12.8%.

On to `c1ccc(CC2CC(c3ccccc3)=NO2)cc1` (stereo not drawn), for which the Activity in assay [1] was 12.8% and 6.6%.

With `COC(CC(=O)CCc1ccccc1)Cc1ccccc1` (stereo not drawn), the Activity in assay [1] was 1.3%; in assay [2], 9.9%.

Regarding `COC(CCc1ccccc1)CC(=O)Cc1ccccc1` (stereo not drawn), the Activity turned out to be 0.2% in assay [1] and 12% in assay [2]. As for `c1ccc(CCCC2=NOC(CCc3ccccc3)C2)cc1` (stereo not drawn), the Activity in assay [1] is 15.5%; in assay [2], 67.6%. The corresponding values for `Oc1ccc(CC2CC(CCc3ccccc3)=NO2)cc1` (single isomer, unassigned; 69a) are 9.1% and 34.2%. Consider `c1ccc(CCCC2=NOC(c3ccccc3)C2)cc1` (stereo not drawn), for which the Activity in assay [1] is 17.2% and -3.1%.
